Compound activity as filed in PubChem.
AI-2 QS mod – modulators of Vibrio harveyi AI-2 quorum sensing system; activity change, % at 7.5 µM; Vibrio harveyi JMH597 AI-2 luminescence/OD600 ratio, 9 h; hits give low values; strain lacks LuxN and CqsS sensors; 0 = neutral-control median; 300,000 compounds, 0.4% hits; AID 2094; in the data active means activity change below about -75%, passing the limit was not always enough; inconclusive means no clear call, values can overlap the other calls;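 further: luminescence divided by OD600 gain over 9 h not by final OD600 alone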
HSF1 inhib – HSF1 inhibition | 300,000 compounds, 0.77% hits | activity change, negative = inhibition, % at 7.5 µM (by protocol) | NIH3T3-HGL HSE-luciferase, MG132-induced, luminescence 8 h; hits give low values;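 active means more than half of replicate wells show activity change below -50%, luminescence cut by over half; inconclusive means some wells, but at most half, below -50%; inactive means no replicate well below -50%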;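 further: luciferase reports HSF-1 transcriptional activity via heat shock element; 0% = median of DMSO wells and -100% = zero luminescence signal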
HSF-1 act – increases HSF-1 driven luciferase reporter signal; NIH3T3-HGL HSF-1 luciferase reporter, MG132, 8 h; 100% = twice DMSO control signal; activation, % at 9 µM; 300,000 compounds, 1.7% hits;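 active means mean replicate activation of at least 50% with a set share of replicates each reaching 50%; inconclusive means only one of those two conditions met; inactive means mean below 50% and too few replicates reaching it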;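 further: 0% = median of the neutral control wells and 100% = twice that signal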
PHOSPHO1 inh – inhibitors of human PHOSPHO1 phosphatase | Q8TCT1 | recombinant PHOSPHO1, absorbance phosphatase assay | inhibition, % at 13.3 µM | 290,000 compounds, 1.1% hits; in the data active means inhibition above about 60%
Target sequence (Q8TCT1 whole entry, looked up): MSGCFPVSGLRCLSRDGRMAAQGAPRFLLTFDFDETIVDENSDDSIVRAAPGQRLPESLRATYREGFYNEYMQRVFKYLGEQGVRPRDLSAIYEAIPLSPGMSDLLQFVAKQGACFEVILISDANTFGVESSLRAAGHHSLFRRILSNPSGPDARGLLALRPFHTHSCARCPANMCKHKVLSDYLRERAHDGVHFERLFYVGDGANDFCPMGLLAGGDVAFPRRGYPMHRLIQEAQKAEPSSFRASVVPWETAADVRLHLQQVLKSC
core dimer inh – HCV core protein dimerization inhibition; TR-FRET GST/Flag-core106 dimerization, 1536-well; 300,000 compounds, 0.33% hits; inhibition, % at 5 µM;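 active means inhibition above the mean of all tested compounds plus 3 SD, set per screening campaign, cut at about 45% in these data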
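System: GST/Flag-tagged HCV core106 proteins. Incubation: compound-protein-antibody incubation 4 h at 22.5 °C. Technique: HTRF with 340 nm excitation, 617/671 nm emission. Medium: KF-containing HEPES buffer, pH 7.45, DTT, CHAPS, BSA. Read-out: inhibition (%) from 671 over 617 nm ratio. Also added: Eu(K)-anti-GST 90 ng/mL plus XL665-anti-Flag 1 µg/mL.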
ALR H2O2 inh – human ALR oxidase inhibition via reduced H2O2 | P55789 | purified ALR, DTT oxidation, H2O2 HRP-luminol luminescence | inhibition, % (concentration not given with the values) | 290,000 compounds, 3.8% hits | AID 485317;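 active means mean replicate inhibition above about 79%, with every replicate also reaching it, limit read from the data; inconclusive means only one of the two criteria met; inactive means mean below limit and not every replicate reaching it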
Target sequence (P55789 whole entry, looked up): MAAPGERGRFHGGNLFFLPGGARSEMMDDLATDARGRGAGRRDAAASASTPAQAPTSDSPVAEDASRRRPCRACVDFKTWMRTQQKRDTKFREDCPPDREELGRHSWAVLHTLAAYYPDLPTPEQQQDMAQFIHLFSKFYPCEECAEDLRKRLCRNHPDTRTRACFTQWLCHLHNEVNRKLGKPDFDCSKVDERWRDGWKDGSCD
* = called active by the depositor; ? = inconclusive; . = no result shown. In the library only some 6.8% were active in any assay of this set; here they are far more common.

SMILES | AI-2 QS mod | HSF1 inhib | HSF-1 act | PHOSPHO1 inh | core dimer inh | ALR H2O2 inh
CCCS(=O)(=O)N1CCCC(C(=O)NCCCN(CC)c2cccc(C)c2)C1 (stereo not drawn) | 4 | 27 | 56* | 20 | -11 | 99*
Cc1ccc(NC(=S)NNC(=O)CCn2cc(C)cn2)cc1 | 13 | -4 | -5 | 69* | -8 | 42
COc1ccc(C(=S)NCS(=O)(=O)c2ccc(C)cc2)cc1 | 6 | 11 | 19 | -15 | -14 | .
COc1ccc(NC(=O)c2nc(C)n(-c3ccc([N+](=O)[O-])cc3)n2)cc1 | 10 | 0 | -4 | 12 | 3 | -7
COC(=O)C1=CN(Cc2ccc(OC)c(OC)c2)C=C(C(=O)OC)C1c1cccc(OC)c1OC | 1 | 9 | 6 | 18 | -2 | .
Cc1cc(=O)[nH]c(/N=C(\N)Nc2ccc3c(c2)OCCO3)n1 | 29 | 4 | 1 | 32 | -5 | 0
COc1cc(C)c(NC(=S)NCCCN2CCOCC2)cc1OC | -3 | -5 | -11 | -33 | 5 | -16
CCc1ccccc1NC(=O)CSc1nnc([C@@H](N)Cc2ccccc2)o1 | . | . | . | -3 | 2 | -6
O=C1COc2ccc(C(=O)CSc3nnc(-c4cccs4)n3Cc3ccccc3)cc2N1 | 5 | 6 | 6 | 74* | 19 | 2
CC(C)C(C)N(Cc1ccc(C(=O)O)cc1)C(=O)c1ccc2ccccc2n1 (stereo not drawn) | 29 | 18 | 58* | . | 3 | -6
O=C(c1ccc(F)cc1)N1CCN(Cc2ccccc2)CC1 | 6 | -3 | -7 | 19 | -9 | 18
Fc1ccc(-c2csc3[n+]2CCS3)cc1 | 3 | -1 | -17 | -8 | -5 | -10
Cc1ccc(NC(=O)c2nc[nH]c2C(=O)NCc2ccccc2)cc1 | . | . | . | . | . | 0
S=C(c1ccc(-c2ccc(Br)cc2)o1)N1CCCCC1 | 20 | 16 | 62* | -8 | 2 | -21
CSC1=N/C(=C\c2ccc(C)s2)C(=O)S1 | 16 | -6 | 18 | -10 | -5 | -3
COc1ccc(-c2nc(CSCC(=O)N3CCc4ccccc43)c(C)o2)cc1OC | 14 | 6 | 13 | 24 | -1 | 99*
CN(O)/C=C1\C(=O)Nc2ccccc21 | 10 | 2 | -8 | 15 | -34 | ?
CCOC(=O)N1CCN(c2ccc(O)cc2)CC1 | -12 | -3 | -12 | 63* | -5 | 99*
Cc1ccc2cc(/C=C/C(=O)c3ccco3)c(Cl)nc2c1 | 3 | 68 | 119* | 19 | 6 | 11
Cc1ccccc1C(=O)NCCCNC(=O)c1ccco1 | 20 | -1 | -13 | 24 | 0 | -2
CC(C)(C)c1nc(SCC(=O)NCc2ccco2)c2ccccc2n1 | 0 | 14 | 10 | 23 | 6 | 60
Cc1ccc(NC(=O)CSc2nnc(CNC(=O)c3c(F)cccc3Cl)o2)cc1 | 28 | 1 | 11 | 24 | 3 | 98*
CCOC(=O)c1c(C)[nH]c(C(=O)OCC(=O)Nc2cccnc2Cl)c1C | -2 | -1 | -7 | . | 1 | 0
O=[N+]([O-])c1ccc(Sc2cccc[n+]2[O-])c2nonc12 | -129* | -9 | . | 8 | . | .
Fc1ccccc1CSc1nc2ccccc2[nH]1 | -24 | 33 | 71* | 22 | 8 | -17
SMILES | AI-2 QS mod | HSF1 inhib | HSF-1 act | PHOSPHO1 inh | core dimer inh | ALR H2O2 inh
Cn1c(=O)[nH]c(=O)c2c1nc(SCCN1CCCCC1)n2Cc1ccccc1 | 30 | -1 | 2 | 14 | -1 | -2
COc1cc(OC)nc(-n2ncc(Br)c(Br)c2=O)n1 | . | . | . | 13 | 5 | 92*
CCNC(=O)c1ccc(C23CC4CC(CC(C4)C2)C3)o1 | 15 | -3 | 8 | 33 | 0 | .
COc1ccccc1N1C(=O)CC(N2CCc3ccccc32)C1=O (stereo not drawn) | 19 | -2 | -18 | -1 | 6 | 41
O=C(NCc1ccccc1)C(c1ccccc1F)N(C(=O)c1csnn1)C1CCCC1 (stereo not drawn) | 11 | 1 | 4 | 4 | 3 | -1
Cc1ccc(CSCCNS(=O)(=O)c2ccc(C)cc2)cc1 | 5 | 2 | -17 | -15 | 2 | -15
Cn1c(CSc2ccccc2)c(C#N)c2ccccc21 | 18 | 29 | 90* | -4 | -1 | -2
